Test results reported in ChEMBL document CHEMBL1926520, “13,13-Dimethyl-des-C,D analogues of (20S)-1α,25-dihydroxy-2-methylene-19-norvitamin D₃ (2MD): total synthesis, docking to the VDR, and biological evaluation” (Bioorg Med Chem, 2011).

Assays:
HL-60 [1] = assay: Induction of human HL60 cell differentiation after 4 days by nitro blue tetrazolium reduction assay relative to 1alpha,25(OH)2D3; assay type: functional
Outline: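 HL-60 cells were grown in RPMI-1640 with 10% FBS at 37 °C and 5% CO2, plated at 1.2×10^5 cells/plate, and treated in duplicate 18 h later (ethanol <0.2% final). After 4 days, NBT reduction was scored by counting formazan-positive cells among 200. […] The experiment was repeated 2–3 times.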

Vitamin D3 receptor [2] = molecular target: T1, Vitamin D3 receptor (Rattus norvegicus, UniProt P13053); assay: Agonist activity at rat VDR in ROS 17/2.8 cells transfected with Cyp24a1 reporter plasmid assessed as increase in Cyp24a1 transcription after 16 hrs by luciferase reporter gene assay; assay type: functional, cell-based
T1 sequence (P13053 whole entry): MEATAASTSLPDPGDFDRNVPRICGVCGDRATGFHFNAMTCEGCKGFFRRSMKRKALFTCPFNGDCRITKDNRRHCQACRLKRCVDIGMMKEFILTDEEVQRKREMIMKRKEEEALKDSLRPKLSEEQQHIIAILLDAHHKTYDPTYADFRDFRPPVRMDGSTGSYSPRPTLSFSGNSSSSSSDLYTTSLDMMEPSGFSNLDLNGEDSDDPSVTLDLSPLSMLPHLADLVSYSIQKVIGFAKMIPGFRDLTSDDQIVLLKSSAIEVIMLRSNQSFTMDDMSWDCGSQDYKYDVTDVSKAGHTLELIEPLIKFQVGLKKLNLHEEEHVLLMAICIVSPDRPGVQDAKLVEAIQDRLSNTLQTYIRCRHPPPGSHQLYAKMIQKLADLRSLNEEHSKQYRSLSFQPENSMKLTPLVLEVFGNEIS
Outline: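 ROS 17/2.8 osteosarcoma (bone) cells stably carrying a Cyp24a1 promoter–luciferase reporter were given a range of doses. Cells were harvested 16 h after dosing and luciferase was read on a luminometer. Duplicates were run on two–three separate occasions.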

Rattus norvegicus [3] = assay: Calcium mobilization in vitamin-D deficient weanling rat bone assessed as increase in serum calcium level at 2.1 ug/kg, ip administered daily for 7 consecutive days measured 24 hrs after last dose relative to vehicle treated control; assay type: functional
Outline: (§1)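 Vitamin D-deficient rats were kept on a low-calcium diet and in the final week dosed ip once daily for 7 consecutive days in 0.1 ml propylene glycol/ethanol (95:5). Controls received vehicle only. Serum Ca (mg/dL) was measured 24 h after the last dose and reported as the increase over vehicle-treated rats, average ± SEM, with 5–6 rats per group.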

Rattus norvegicus [4] = assay: Calcium mobilization in vitamin-D deficient weanling rat bone assessed as increase in serum calcium level at 19 ug/kg, ip administered daily for 7 consecutive days measured 24 hrs after last dose relative to vehicle treated control; assay type: functional; outline: as §1
Rattus norvegicus [5] = assay: Calcium mobilization in vitamin-D deficient weanling rat bone assessed as increase in serum calcium level at 6.5 ug/kg, ip administered daily for 7 consecutive days measured 24 hrs after last dose relative to vehicle treated control; assay type: functional; outline: as §1
Rattus norvegicus [6] = assay: Calcium mobilization in vitamin-D deficient weanling rat bone assessed as increase in serum calcium level at 97 ug/kg, ip administered daily for 7 consecutive days measured 24 hrs after last dose relative to vehicle treated control; assay type: functional; outline: as §1
Rattus norvegicus [7] = assay: Calcium transport in vitamin-D deficient weanling rat intestine assessed as intestinal calcium level at 2.1 ug/kg, ip administered daily for 7 consecutive days measured 24 hrs after last dose; assay type: functional
Outline: (§2)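 Vitamin D-deficient rats were kept on a low-calcium diet and dosed ip daily for 7 consecutive days in the last week, in 0.1 ml propylene glycol/ethanol (95:5), with vehicle-only controls. Measurements were taken 24 h after the final dose. Intestinal calcium transport was expressed as the rise in serosal/mucosal (S/M) ratio over vehicle, average ± SEM, with 5–6 rats per group.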

Rattus norvegicus [8] = assay: Calcium transport in vitamin-D deficient weanling rat intestine assessed as intestinal calcium level at 19 ug/kg, ip administered daily for 7 consecutive days measured 24 hrs after last dose; assay type: functional; outline: as §2
Rattus norvegicus [9] = assay: Calcium transport in vitamin-D deficient weanling rat intestine assessed as intestinal calcium level at 6.5 ug/kg, ip administered daily for 7 consecutive days measured 24 hrs after last dose; assay type: functional; outline: as §2
Rattus norvegicus [10] = assay: Calcium transport in vitamin-D deficient weanling rat intestine assessed as intestinal calcium level at 97 ug/kg, ip administered daily for 7 consecutive days measured 24 hrs after last dose; assay type: functional; outline: as §2
HL-60 [11] = assay: Induction of human HL60 cell differentiation after 4 days by nitro blue tetrazolium reduction assay; assay type: functional, cell-based; conditions: HL-60, 96 h
Vitamin D3 receptor [12] = molecular target: T1, Vitamin D3 receptor; assay: Displacement of [3H]-1alpha,25(OH)2D3 from recombinant rat VDR by scintillation counting
Outline: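 It was incubated overnight on ice with 1 nM final [3H]-1α,25(OH)2D3 plus unlabeled ligand in ethanol (<10% final). Bound ligand was collected on hydroxylapatite, washed and counted by scintillation. […] Duplicates were run on two–three occasions.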

Rattus norvegicus [13] = assay: Calcium mobilization in vitamin-D deficient weanling rat bone assessed as increase in serum calcium level at 1.9 ug/kg, ip administered daily for 7 consecutive days measured 24 hrs after last dose relative to vehicle treated control; assay type: functional; outline: as §1
Rattus norvegicus [14] = assay: Calcium mobilization in vitamin-D deficient weanling rat bone assessed as increase in serum calcium level at 5.7 ug/kg, ip administered daily for 7 consecutive days measured 24 hrs after last dose relative to vehicle treated control; assay type: functional; outline: as §1
Rattus norvegicus [15] = assay: Calcium mobilization in vitamin-D deficient weanling rat bone assessed as increase in serum calcium level at 22.8 ug/kg, ip administered daily for 7 consecutive days measured 24 hrs after last dose relative to vehicle treated control; assay type: functional; outline: as §1
Rattus norvegicus [16] = assay: Calcium mobilization in vitamin-D deficient weanling rat bone assessed as increase in serum calcium level at 0.2 ug/kg, ip administered daily for 7 consecutive days measured 24 hrs after last dose relative to vehicle treated control; assay type: functional; outline: as §1
Rattus norvegicus [17] = assay: Calcium mobilization in vitamin-D deficient weanling rat bone assessed as increase in serum calcium level at 0.7 ug/kg, ip administered daily for 7 consecutive days measured 24 hrs after last dose relative to vehicle treated control; assay type: functional; outline: as §1
Rattus norvegicus [18] = assay: Calcium transport in vitamin-D deficient weanling rat intestine assessed as intestinal calcium level at 0.2 ug/kg, ip administered daily for 7 consecutive days measured 24 hrs after last dose; assay type: functional; outline: as §2
Rattus norvegicus [19] = assay: Calcium transport in vitamin-D deficient weanling rat intestine assessed as intestinal calcium level at 0.7 ug/kg, ip administered daily for 7 consecutive days measured 24 hrs after last dose; assay type: functional; outline: as §2

Row | Compound | Ratio EC50 (HL-60 [1]) | EC50 (Vitamin D3 receptor [2]) [nM] | Activity (Rattus norvegicus [3]) [mg/dL] | Activity (Rattus norvegicus [4]) [mg/dL] | Activity (Rattus norvegicus [5]) [mg/dL] | Activity (Rattus norvegicus [6]) [mg/dL] | Activity (Rattus norvegicus [7]) [mg/dL] | Activity (Rattus norvegicus [8]) [mg/dL] | Activity (Rattus norvegicus [9]) [mg/dL] | Activity (Rattus norvegicus [10]) [mg/dL] | EC50 (HL-60 [11]) [nM] | Ki (Vitamin D3 receptor [12]) [nM] | Activity (Rattus norvegicus [13]) [mg/dL] | Activity (Rattus norvegicus [14]) [mg/dL] | Activity (Rattus norvegicus [15]) [mg/dL] | Activity (Rattus norvegicus [16]) [mg/dL] | Activity (Rattus norvegicus [17]) [mg/dL] | Activity (Rattus norvegicus [18]) [mg/dL] | Activity (Rattus norvegicus [19]) [mg/dL]
1 | C=C1[C@H](O)CC(=C/C=C/CC(C)(C)C[C@@H](C)CCCC(C)(C)O)C[C@H]1O | 2 | 2 | 0.2 | 0.4 | 0.6 | 0.3 | 0 | 1 | 0.4 | 2.6 | 6 | 2 | – | – | – | – | – | – | –
2 | C=C1[C@H](O)CC(=C/C=C\CC(C)(C)C[C@@H](C)CCCC(C)(C)O)C[C@H]1O | – | 30 | – | – | 0.2 | – | – | – | 0.1 | – | – | 10 | – | – | – | – | – | – | –
3 | C=C1[C@H](O)CC(=C/C=C/CCC[C@@H](C)CCCC(C)(C)O)C[C@H]1O | 100 | – | – | – | – | – | – | – | – | – | – | – | -0.2 | 0.1 | 0.2 | – | – | – | –
4 | C=C1/C(=C\C=C2/CCC[C@]3(C)[C@@H]([C@H](C)CCCC(C)(C)O)CC[C@@H]23)C[C@@H](O)C[C@@H]1O [CALCITRIOL] | – | – | 1.9 | 3.9 | – | – | 4.2 | 5.9 | – | – | – | – | – | – | – | 0.5 | 1.3 | 4.2 | 2.8
